Source: PubChem BioAssay AID720574 (Broad Institute, 2013)
Values joined by “and” are separate entries in the source; they are usually repeats but may differ in a detail not shown here. Identical values can stand only once. Out of some 96,000 compounds screened, about 140 (0.15%) were called active.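 The calls were made as follows: active = mean replicate inhibition above about 25%, with at least 55% of replicates also reaching it (limit read from the data, passing the limit was not always enough); inconclusive = only one of those two conditions met; inactive = neither condition met.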 For the sample, actives were picked, then their nearest neighbours and some compounds at random. The source holds several records for some structures; these can differ, active in one and inactive in another.

biological target: Lysine-specific demethylase 4C (Homo sapiens) (UniProt Q9H3R0); assay: KDM4C H3K9me3 demethylation inhibition – biochemical, single concentration HTS, primary screen (AID 720574); details: GST-KDM4C 2-372, H3K9me3 peptide, LANCE TR-FRET; at 12.5 µM; stronger effect = higher value
Sequence (Q9H3R0 2-372 limits assumed): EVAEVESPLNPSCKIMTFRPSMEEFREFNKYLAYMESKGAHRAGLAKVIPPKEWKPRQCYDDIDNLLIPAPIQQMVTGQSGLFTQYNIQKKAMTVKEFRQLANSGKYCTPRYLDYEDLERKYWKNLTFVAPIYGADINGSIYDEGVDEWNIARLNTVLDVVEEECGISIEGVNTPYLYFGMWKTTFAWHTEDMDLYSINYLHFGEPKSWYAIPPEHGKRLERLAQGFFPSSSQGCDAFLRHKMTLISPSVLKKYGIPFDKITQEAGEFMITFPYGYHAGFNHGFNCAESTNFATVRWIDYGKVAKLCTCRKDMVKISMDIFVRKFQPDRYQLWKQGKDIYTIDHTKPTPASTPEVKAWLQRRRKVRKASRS
Summary of the method: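 material = GST-tagged GASC-1 (JMJD2C) catalytic fragment, aa 2-372 | amount = enzyme final amount 10 nM | medium = HEPES buffer, pH 7.5, plus ascorbate | also added = H3K9me3 peptide substrate, Fe(II), 2-oxoglutarate | dosing = single dose | times = 30 min demethylation and 1 h detection at room temperature | detection = LANCE TR-FRET | read-out basis = Fall in 671/618 emission ratio as inhibition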

| SMILES | inhibition |
| --- | --- |
| COc1ccccc1S(=O)(=O)N[C@@H]1CC[C@@H](CCn2cc(C3CCCCC3)nn2)O[C@H]1CO | 0.124% (inactive) |
| CNC(=O)C[C@@H]1CC[C@@H]2[C@@H](COc3ccc(NC(=O)Nc4ccccc4OC)cc3C(=O)N2C)O1 | -0.148% (inactive) |
| C/C=C/c1ccc2c(c1)O[C@@H](CN(C)C(=O)NC1CCCC1)[C@@H](C)CN([C@H](C)CO)S2(=O)=O | 0.88% (inactive) |
| CN(C)C(=O)[C@@H]1[C@@H](CO)[C@@H]2Cn3c(ccc(C4=CCCC4)c3=O)[C@H]1N2Cc1ccccn1 | 1.36% (inactive) |
| O=C(NCC[C@@H]1CC[C@H](NC(=O)Nc2cc(F)ccc2F)[C@@H](CO)O1)Nc1ccc(Cl)cc1 | 0.858% (inactive) |
| O=C(Cc1ccncc1)N[C@@H]1CC[C@H](CCn2cc(-c3ccccc3F)nn2)O[C@H]1CO | -1.33% (inactive) |
| CCNC(=O)Nc1ccc2c(c1)C(=O)N(C)[C@H]1CC[C@@H](CC(=O)N[C@@H](C)c3ccccc3)O[C@H]1CO2 | 0.198% (inactive) |
| CC(C)NC(=O)N[C@H]1CC[C@@H](CCNC(=O)C2CCC2)O[C@@H]1CO | -2.41% (inactive) |
| CO[C@@H](CN(C)S(=O)(=O)c1ccccc1)[C@H](C)CN(Cc1ccccc1Cl)[C@H](C)CO | 1.1% (inactive) |
| Cc1ccc(S(=O)(=O)NCC[C@H]2CC[C@H](NC(=O)c3ccccn3)[C@H](CO)O2)cc1 | -1.29% (inactive) |
| C[C@H]1CN([C@@H](C)CO)C(=O)c2cccc(NC(=O)CCCCCC(=O)Nc3ccccc3N)c2O[C@@H]1CN(C)C(=O)NC1CCCCC1 | 0.11% (inactive) |
| O=C(C[C@@H]1C=C[C@H](NC(=O)CN2CCOCC2)[C@@H](CO)O1)NC1CCC1 | -2.2% (inactive) |
| CO[C@@H]1CN(C)C(=O)c2cc(NC(=O)C3CCCC3)ccc2OC[C@H](C)N(C)C[C@@H]1C | -0.0185% (inactive) |
| CCC(=O)N[C@H]1CC[C@@H](CC(=O)NCC2CC2)O[C@@H]1CO | -0.369% (inactive) |
| O=C(NC[C@@H]1N[C@@H](CO)[C@H]1c1ccc(-c2cccnc2)cc1)c1cccc(F)c1 | -0.99% (inactive) |
| COc1ccc(C#Cc2ccc([C@H]3[C@H]4CN(C(=O)c5ccncc5)CC(=O)N4[C@H]3CO)cc2)cc1 | -3.07% (inactive) |
| O=C(Nc1ccccc1F)N1CC(=O)N2[C@H](C1)[C@H](c1ccc(C#Cc3ccc(F)cc3)cc1)[C@@H]2CO | 1.34% (inactive) |
| CCC(=O)N1CC(=O)N2[C@H](CO)[C@@H](c3ccc(-c4ccc(C(=O)N(C)C)cc4)cc3)[C@@H]2C1 | -0.23% (inactive) |
| COc1ccccc1C#Cc1cnc2c(c1)C(=O)N([C@H](C)CO)C[C@H](C)[C@H](CN(C)S(=O)(=O)c1cn(C)cn1)O2 | -1.15% (inactive) |
| O=C(C1CCCCC1)N1C[C@@H]2N[C@H](C1)C2c1ccc(-c2cccc(F)c2)cc1 (some centres undefined) | 4.43% (inactive) and 0.21% (inactive) |
| C[C@H]1CN([C@@H](C)CO)C(=O)c2cc(C#Cc3ccccc3F)cnc2O[C@@H]1CN(C)C(=O)C1CC1 | -1.28% (inactive) |
| COCC(=O)NC[C@@H]1[C@@H](c2ccc(C3=CCCC3)cc2)[C@@H](CO)N1C(C)=O | 3.61% (inactive) |

| SMILES | inhibition |
| --- | --- |
| COc1cccc(C(=O)Nc2ccc3c(c2)C(=O)N(C)[C@@H]2CC[C@@H](CC(=O)NCCCN4CCOCC4)O[C@@H]2CO3)c1 | -0.807% (inactive) |
| COC(=O)C[C@H]1C[C@H]2c3cc(NC(=O)NC4CCCCC4)ccc3O[C@H]2[C@H](CO)O1 | 9.44% (inactive) |
| O=C(C1CCC1)N1C[C@@H]2N[C@H](C1)C2c1ccc(-c2cncnc2)cc1 (some centres undefined) | 0.917% (inactive) |
| Cc1ccccc1-c1ccc(C2[C@@H]3CN(C(=O)C4CCCCC4)C[C@H]2N3)cc1 (some centres undefined) | 40% (active) and 1.58% (inactive) |
| COc1ccc(CNC(=O)C[C@H]2CC[C@@H]3[C@H](COc4ccc(NC(=O)C5CC5)cc4C(=O)N3C)O2)cc1 | 0.0505% (inactive) |
| CO[C@@H]1CN(C)C(=O)c2ccc(NC(=O)c3ccccc3F)cc2OC[C@@H](C)N(CC2CCOCC2)C[C@H]1C | 2.15% (inactive) |
| CN(C)C(=O)[C@@H]1[C@@H](CO)[C@@H]2Cn3c(cccc3=O)[C@H]1N2C(=O)c1ccc(F)cc1 | -1.64% (inactive) |
| CS(=O)(=O)N1CC2(C1)[C@H](c1ccccc1)[C@H](CO)N2Cc1ccc(F)cc1 | 0.43% (inactive) |
| CN(C)C(=O)C[C@@H]1CC[C@H](NC(=O)NC2CCCCC2)[C@@H](CO)O1 | -0.283% (inactive) |
| C[C@H](CO)N1C[C@H](C)[C@@H](CN(C)S(C)(=O)=O)Oc2cc(C#CC3CC3)ccc2S1(=O)=O | 4.29% (inactive) |
| O=C(NCC[C@H]1CC[C@@H](NC(=O)C2CC2)[C@H](CO)O1)c1ccc(F)cc1 | -0.983% (inactive) |
| COc1ccc2c3c(n(C)c2c1)[C@H](CO)N(Cc1ccc(F)cc1)CC31CN(CC2CCOCC2)C1 | -0.66% (inactive) |
| CC(=O)N1[C@H](CO)[C@H](c2ccc(-c3ccccc3)cc2)[C@H]1CNC(=O)NC(C)C | -0.299% (inactive) |
| CO[C@@H]1CN(C)C(=O)c2ccc(NC(C)=O)cc2OC[C@@H](C)N(CC2CC2)C[C@H]1C | 2.5% (inactive) |
| CCCN1C[C@H](C)[C@@H](OC)CN(C)C(=O)c2ccc(NC(=O)CC)cc2OC[C@@H]1C | 2.58% (inactive) |
| O=C(Nc1ccccc1F)N1CC(=O)N2[C@H](C1)[C@@H](c1ccc(C#CC3CC3)cc1)[C@@H]2CO | 1.64% (inactive) |
| O=C(CC(F)(F)F)N1C[C@H]2[C@@H](c3ccccc31)[C@H](CO)N2C(=O)Cc1ccccc1 | -2.83% (inactive) |
| O=C(C[C@H]1C[C@H]2c3cc(NC(=O)C4CCOCC4)ccc3O[C@H]2[C@@H](CO)O1)NCCN1CCCCC1 | 1.06% (inactive) |
| COc1ccccc1-c1cn(CC[C@@H]2CC[C@H](NC(=O)c3ccccc3F)[C@H](CO)O2)nn1 | -1.5% (inactive) |
| COc1ccccc1S(=O)(=O)N[C@@H]1C=C[C@H](CC(=O)NCc2cccc(F)c2)O[C@H]1CO | -0.0955% (inactive) |
| C[C@H](CO)N1C[C@H](C)[C@H](CN(C)C(=O)C2CC2)Oc2cc(-c3cccnc3)ccc2S1(=O)=O | 0.237% (inactive) |
| COc1cccc(NC(=O)N[C@@H]2CC[C@H](CC(=O)Nc3ccccc3)O[C@@H]2CO)c1 | -0.777% (inactive) |

| SMILES | inhibition |
| --- | --- |
| C[C@@H]1CN([C@@H](C)CO)C(=O)Cc2cc(NC(=O)Nc3ccc4c(c3)OCO4)ccc2O[C@H]1CN(C)S(=O)(=O)c1ccccc1 | -0.169% (inactive) |
| O=C(CN1CCOCC1)N1CC(=O)N2[C@H](C1)[C@H](c1ccc(/C=C/c3ccccc3)cc1)[C@@H]2CO | 0.257% (inactive) |
| O=C(Cc1cccnc1)N1CC(=O)N2[C@@H](CO)[C@@H](c3ccc(C#CC4CCCCC4)cc3)[C@@H]2C1 | -0.852% (inactive) |
| CO[C@@H]1CN(C)C(=O)c2cc(NC(=O)c3cccc(Oc4ccccc4)c3)ccc2OC[C@H](C)NC[C@@H]1C | -0.467% (inactive) |
| COc1ccc(NC(=O)N(C)C[C@@H]2Oc3ccc(NS(=O)(=O)c4ccc(C)cc4)cc3CC(=O)N([C@@H](C)CO)C[C@H]2C)cc1 | 6.92% (inactive) |
| COCC(=O)N1CC2(C1)CN(C(=O)COC)[C@@H](CO)c1c2c2ccc(OC)cc2n1C | 2.79% (inactive) |
| Cc1noc(C)c1NC(=O)N[C@@H]1C=C[C@@H](CC(=O)Nc2ccccc2)O[C@H]1CO | 1.04% (inactive) |
| COc1ccccc1S(=O)(=O)N[C@H]1CC[C@@H](CC(=O)NCc2cc(F)cc(F)c2)O[C@H]1CO | -1.06% (inactive) |
| O=C(C1CCOCC1)N1C[C@H]2[C@@H](c3ccccc31)[C@@H](CO)N2Cc1ccccc1 | 2.96% (inactive) |
| O=C(Cc1ccncc1)N1CC[C@@H]2[C@@H](CO)Nc3ccc(C4=CCCCC4)cc3[C@@H]21 | 0.328% (inactive) |
| C[C@H](CO)N1C[C@H](C)[C@@H](CN(C)C(=O)C2CC2)Oc2cc(C#CC(C)(C)O)ccc2S1(=O)=O | -1.72% (inactive) |
| CC(C)(C)[S@](=O)N1Cc2cc(C(=O)N[C@@H]3CCN(Cc4ccccc4)C3)nc(-c3cccc(-c4ccncc4)c3)c2[C@@H]1CCO | -0.764% (inactive) |
| CO[C@H]1CN(C)C(=O)c2ccc(NC(C)=O)cc2OC[C@H](C)N(C(=O)Cc2ccccn2)C[C@@H]1C | 0.463% (inactive) |
| O=C(C[C@@H]1CC[C@@H]2[C@H](COC[C@H](O)CN2Cc2cccc(-c3ccncc3)c2)O1)N1CCOCC1 | -0.984% (inactive) |
| C[C@H](CO)N1C[C@H](C)[C@H](CN(C)Cc2ccncc2)Oc2ncc(C#CCC3CCCCC3)cc2C1=O | 2.4% (inactive) |
| O=C(C[C@@H]1C[C@H]2c3cc(NC(=O)Nc4ccccc4)ccc3O[C@H]2[C@@H](CO)O1)NC1CCCCC1 | -1.66% (inactive) |
| O=C(CC1CC1)N1[C@@H]2CN(S(=O)(=O)c3ccccc3F)c3ccccc3[C@@H]2[C@@H]1CO | 2% (inactive) |
| O=C(C[C@@H]1CC[C@H]2[C@@H](COC[C@@H](O)CN2S(=O)(=O)c2cccc(F)c2)O1)NCCCN1CCOCC1 | -0.281% (inactive) |
| CC(=O)N1CC2(C1)[C@@H](c1ccccc1)[C@@H](CO)N2C(=O)c1cnccn1 | 0.148% (inactive) |
| C[C@H](CO)N1C[C@H](C)[C@@H](CN(C)C(=O)c2ccncc2)Oc2cc(/C=C/c3ccccc3)ccc2S1(=O)=O | -4.23% (inactive) |
